# Measurements collected from several papers.
# Compare with care: the assays were run in different laboratories.
# LIMK2: LIM domain kinase 2 (LIMK2, Homo sapiens, UniProt P53671)
# CNR2: Cannabinoid receptor 2 (CNR2, Homo sapiens, UniProt P34972)
Compound,target,assay,setting,measurement,result
COc1ccc(S(=O)(=O)N(CC(=O)NO)CC(C)C)cc1,"72 kDa type IV collagenase (MMP2, Homo sapiens, UniProt P08253)","enzyme activity, inhibitor",1 µM,inhibition,100%
O=C(N1CCCCC1Cc1ccccc1)n1cc(-c2ccc(-c3ccccc3)cc2)nn1 (stereo not shown),"Diacylglycerol lipase-alpha (Mus musculus, UniProt Q6WQJ1)","enzyme activity, inhibitor",,kinact,0.00133 s⁻¹
Nc1ccc2cccc(O)c2n1,"Methionyl-tRNA synthetase, putative (Trypanosoma brucei brucei, UniProt Q38C91)","thermal stability, DSF",800 µM,ΔTm,1.8 °C
Cc1nn(C)cc1-c1nc2c(N3CCN(Cc4ccc(Cl)cc4)CC3)c(Cl)cnc2[nH]1,"Serine/threonine-protein kinase 35 (STK35, Homo sapiens, UniProt Q8TDR2)","binding, competition with immobilised ligand",1 µM,remaining binding,75%
Cn1cc(-c2cccc(N3CCc4c(sc5c4CC(C)(C)C5)C3=O)c2CO)cc(Nc2ccncn2)c1=O,LIMK2,"enzyme activity, inhibitor",1 µM,inhibition,6%
O=C(O)C(F)(F)C(F)(F)C(F)(F)C(F)(F)C(F)(F)C(F)(F)C(F)(F)F,"Solute carrier family 22 member 12 (SLC22A12, Homo sapiens, UniProt Q96S37)","transporter uptake, substrate",,Km,820 µM
CCN(CC)CCCC[C@H](NC(=O)[C@H](CC(C)C)NC(=O)[C@H](C)NC(=O)[C@H](Cc1ccccc1)NC(=O)c1ccc(C(C)(C)C)cc1)C(=O)N[C@@H](CO)C(=O)OC,"Bromodomain-containing protein 9 (BRD9, Homo sapiens, UniProt Q9H8M2)","thermal stability, DSF",25 µM,ΔTm,0.23 °C
CCOC(=O)C(CC)(CCCSCCOCCOCCOCCNC(=O)OC(C)(C)C)NC(=O)c1ccc(C2CC2)c(Cc2ccc(F)cc2)n1 (stereo not shown),CNR2,"cAMP, agonist",,Emax,91%
Nc1ncc(-c2nc(N3CCOCC3)nc(N3CCOCC3)n2)c(C(F)F)n1,"Membrane-associated tyrosine- and threonine-specific cdc2-inhibitory kinase (PKMYT1, Homo sapiens, UniProt Q99640)","binding, competition with immobilised ligand",10 µM,remaining binding,98%
CCOC(=O)[C@](CC)(CCC[S+]([O-])CCOCCOCCNC(=O)OC(C)(C)C)NC(=O)c1ccc(C2CC2)c(Cc2ccc(F)cc2)n1 (stereo partly shown),CNR2,"cAMP, agonist",,Emax,93%
COc1ncccc1-c1cnn2ccc(N3CCN(C(=O)OC(C)C)CC3)nc12,"Epithelial discoidin domain-containing receptor 1 (DDR1, Homo sapiens, UniProt Q08345)","binding, competition with immobilised ligand",1 µM,remaining binding,100%
C#Cc1n[nH]c2c(-c3cn([C@@H](C)c4ccccn4)c(=O)[nH]c3=O)cc(F)cc12,"Serine/threonine-protein kinase haspin (HASPIN, Homo sapiens, UniProt Q8TF76)","enzyme activity, inhibitor",0.1 µM,inhibition,4.5%
Cn1cc(-c2cc(F)cc(N3CCn4c(cc5c4CCCC5)C3=O)c2CO)cc(Nc2ccc(N3CCN(C4COC4)CC3)cn2)c1=O,LIMK2,"enzyme activity, inhibitor",0.1 µM,inhibition,-3%
